Test results as given in ChEMBL document CHEMBL1151705, “Novel azalides derived from 16-membered macrolides. Part II: Isolation of the linear 9-formylcarboxylic acid and its sequential macrocyclization with an amino alcohol or an azidoamine” (2008).
In brackets after ≈: the same amount, converted by molar mass.

Assays:
Format in all cases: functional
Streptococcus pneumoniae [1] = assay: Antimicrobial activity against Streptococcus pneumoniae 8 expressing inducible ermB after 20 hrs by agar dilution method
Method in brief: (§1)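 Streptococci, H. influenzae and M. catarrhalis were precultured on blood agar plates. Suspensions of about 10⁶ CFU/ml were inoculated onto sensitivity disk agar supplemented with 5% horse blood and incubated at 37 °C for 20 h. MIC was read as the lowest drug concentration with no visible growth.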

Streptococcus pneumoniae [2] = assay: Antimicrobial activity against Streptococcus pneumoniae 9 expressing mefA after 20 hrs by agar dilution method; conditions: Streptococcus pneumoniae, 20 h; read-out: MIC; method in brief: as §1
Streptococcus pneumoniae [3] = assay: Antimicrobial activity against Streptococcus pneumoniae 10 expressing mefA after 20 hrs by agar dilution method; conditions: Streptococcus pneumoniae, 20 h; read-out: MIC; method in brief: as §1
Streptococcus pyogenes [4] = assay: Antimicrobial activity against drug-susceptible Streptococcus pyogenes 1 after 20 hrs by agar dilution method; conditions: Streptococcus pyogenes, 20 h; read-out: MIC; method in brief: as §1
Streptococcus pyogenes [5] = assay: Antimicrobial activity against Streptococcus pyogenes 2 constitutively expressing ermB after 20 hrs by agar dilution method; method in brief: as §1
Streptococcus pyogenes [6] = assay: Antimicrobial activity against Streptococcus pyogenes 3 expressing mefA after 20 hrs by agar dilution method; conditions: Streptococcus pyogenes, 20 h; read-out: MIC; method in brief: as §1
Moraxella catarrhalis [7] = assay: Antimicrobial activity against drug-susceptible Moraxella catarrhalis 1 after 20 hrs by agar dilution method; conditions: Moraxella catarrhalis, 20 h; read-out: MIC; method in brief: as §1
Moraxella catarrhalis [8] = assay: Antimicrobial activity against drug-susceptible Moraxella catarrhalis 2 after 20 hrs by agar dilution method; conditions: Moraxella catarrhalis, 20 h; read-out: MIC; method in brief: as §1
Haemophilus influenzae [9] = assay: Antimicrobial activity against drug-susceptible Haemophilus influenzae 1 after 20 hrs by agar dilution method; conditions: Haemophilus influenzae, 20 h; read-out: MIC; method in brief: as §1
Haemophilus influenzae [10] = assay: Antimicrobial activity against drug-susceptible Haemophilus influenzae 2 after 20 hrs by agar dilution method; conditions: Haemophilus influenzae, 20 h; read-out: MIC; method in brief: as §1
Haemophilus influenzae [11] = assay: Antimicrobial activity against drug-susceptible Haemophilus influenzae 3 after 20 hrs by agar dilution method; conditions: Haemophilus influenzae, 20 h; read-out: MIC; method in brief: as §1
Haemophilus influenzae [12] = assay: Antimicrobial activity against drug-susceptible Haemophilus influenzae 4 after 20 hrs by agar dilution method; conditions: Haemophilus influenzae, 20 h; read-out: MIC; method in brief: as §1
Staphylococcus aureus [13] = assay: Antimicrobial activity against drug-susceptible Staphylococcus aureus 209P JC-1 after 20 hrs by agar dilution method; conditions: Staphylococcus aureus, 209P, 20 h; read-out: MIC
Method in brief: (§2)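 Agar dilution MIC. S. aureus seed culture was grown in sensitivity test broth. Cell suspension (about 10⁶ CFU/ml) was inoculated onto sensitivity disk agar with 5% horse blood and incubated at 37 °C for 20 h. MIC was the lowest drug concentration that prevented visible growth.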

Staphylococcus aureus [14] = assay: Antimicrobial activity against drug-susceptible Staphylococcus aureus 2 after 20 hrs by agar dilution method; conditions: Staphylococcus aureus, 20 h; read-out: MIC; method in brief: as §2
Staphylococcus aureus [15] = assay: Antimicrobial activity against drug-susceptible Staphylococcus aureus 3 after 20 hrs by agar dilution method; conditions: Staphylococcus aureus, 20 h; read-out: MIC; method in brief: as §2
Staphylococcus aureus [16] = assay: Antimicrobial activity against Staphylococcus aureus 4 constitutively expressing ermA after 20 hrs by agar dilution method; method in brief: as §2
Staphylococcus aureus [17] = assay: Antimicrobial activity against Staphylococcus aureus 5 expressing inducible ermB after 20 hrs by agar dilution method; conditions: Staphylococcus aureus, 20 h; read-out: MIC; method in brief: as §2
Streptococcus pneumoniae [18] = assay: Antimicrobial activity against drug-susceptible Streptococcus pneumoniae DP1 Type1 after 20 hrs by agar dilution method; method in brief: as §1
Streptococcus pneumoniae [19] = assay: Antimicrobial activity against drug-susceptible Streptococcus pneumoniae 2 after 20 hrs by agar dilution method; conditions: Streptococcus pneumoniae, 20 h; read-out: MIC; method in brief: as §1
Streptococcus pneumoniae [20] = assay: Antimicrobial activity against Streptococcus pneumoniae 5 constitutively expressing ermB/mefA after 20 hrs by agar dilution method; conditions: Streptococcus pneumoniae, 20 h; read-out: MIC; method in brief: as §1
Streptococcus pneumoniae [21] = assay: Antimicrobial activity against Streptococcus pneumoniae 6 constitutively expressing ermB after 20 hrs by agar dilution method; conditions: Streptococcus pneumoniae, 20 h; read-out: MIC; method in brief: as §1
Streptococcus pneumoniae [22] = assay: Antimicrobial activity against Streptococcus pneumoniae 7 expressing inducible ermB after 20 hrs by agar dilution method; method in brief: as §1
Staphylococcus aureus [23] = assay: Antimicrobial activity against Staphylococcus aureus 6 expressing inducible ermB after 20 hrs by agar dilution method; method in brief: as §2
[24] = Streptococcus pneumoniae, 20 h, read-out: MIC

MIC (Streptococcus pneumoniae [2]) | MIC (Streptococcus pneumoniae [3]) | MIC (Streptococcus pyogenes [4]) | MIC (Streptococcus pyogenes [5]) | MIC (Streptococcus pyogenes [6]) | MIC (Moraxella catarrhalis [7]) | MIC (Moraxella catarrhalis [8]) | MIC (Haemophilus influenzae [9]) | MIC (Haemophilus influenzae [10]) | MIC (Haemophilus influenzae [11]) | MIC (Haemophilus influenzae [12]) | MIC (Staphylococcus aureus [13]) | MIC (Staphylococcus aureus [14]) | MIC (Staphylococcus aureus [15]) | MIC (Staphylococcus aureus [16]) | MIC (Staphylococcus aureus [17]) | MIC (Streptococcus pneumoniae [19]) | MIC (Streptococcus pneumoniae [20]) | MIC (Streptococcus pneumoniae [21]) | MIC (Staphylococcus aureus [23]) | SMILES | also measured
0.25 µg/mL (≈ 0.248 µM) | 0.25 µg/mL (≈ 0.248 µM) | 0.13 µg/mL (≈ 0.129 µM) | > 128 µg/mL | 0.5 µg/mL (≈ 0.497 µM) | 0.25 µg/mL (≈ 0.248 µM) | 0.25 µg/mL (≈ 0.248 µM) | 16 µg/mL (≈ 15.9 µM) | 0.5 µg/mL (≈ 0.497 µM) | 2 µg/mL (≈ 1.99 µM) | 4 µg/mL (≈ 3.98 µM) | 0.25 µg/mL (≈ 0.248 µM) | 1 µg/mL (≈ 0.994 µM) | 0.5 µg/mL (≈ 0.497 µM) | > 128 µg/mL | 0.25 µg/mL (≈ 0.248 µM) | 0.5 µg/mL (≈ 0.497 µM) | > 128 µg/mL | > 128 µg/mL | 1 µg/mL (≈ 0.994 µM) | CCOC(=O)[C@H]1[C@H](C)O[C@@H](O[C@H]2[C@H](N(C)C)[C@@H](O)[C@H](O[C@H]3[C@@H](CC=O)C[C@@H](C)[C@@H](OC(C)=O)CN(CCCCc4ccccc4)CCCNC(=O)C[C@@H](OC(=O)CC)[C@@H]3OC)O[C@@H]2C)C[C@@]1(C)OC(C)=O | MIC (Streptococcus pneumoniae [1]; [24]): 32 µg/mL (≈ 31.8 µM); MIC (Streptococcus pneumoniae [18]; [24]): 0.25 µg/mL (≈ 0.248 µM); MIC (Streptococcus pneumoniae [22]; [24]): 32 µg/mL (≈ 31.8 µM)
0.25 µg/mL (≈ 0.256 µM) | 0.25 µg/mL (≈ 0.256 µM) | 0.06 µg/mL (≈ 0.0613 µM) | > 128 µg/mL | 0.25 µg/mL (≈ 0.256 µM) | 0.13 µg/mL (≈ 0.133 µM) | 0.13 µg/mL (≈ 0.133 µM) | 16 µg/mL (≈ 16.4 µM) | 1 µg/mL (≈ 1.02 µM) | 4 µg/mL (≈ 4.09 µM) | 4 µg/mL (≈ 4.09 µM) | 0.25 µg/mL (≈ 0.256 µM) | 1 µg/mL (≈ 1.02 µM) | 0.25 µg/mL (≈ 0.256 µM) | > 128 µg/mL | 0.25 µg/mL (≈ 0.256 µM) | 0.13 µg/mL (≈ 0.133 µM) | > 128 µg/mL | > 128 µg/mL | 0.5 µg/mL (≈ 0.511 µM) | CCOC(=O)[C@H]1[C@H](C)O[C@@H](O[C@H]2[C@H](N(C)C)[C@@H](O)[C@H](O[C@H]3[C@@H](CC=O)C[C@@H](C)[C@@H](O)CN(CCCCc4ccccc4)CCC(C)NC(=O)C[C@@H](OC(=O)CC)[C@@H]3OC)O[C@@H]2C)C[C@@]1(C)OC(C)=O (stereo in doubt; form 1) | MIC (Streptococcus pneumoniae [1]): 128 µg/mL (≈ 131 µM); MIC (Streptococcus pneumoniae [18]): 0.06 µg/mL (≈ 0.0613 µM); MIC (Streptococcus pneumoniae [22]): 128 µg/mL (≈ 131 µM)
0.06 µg/mL (≈ 0.0613 µM) | 0.06 µg/mL (≈ 0.0613 µM) | 0.06 µg/mL (≈ 0.0613 µM) | > 128 µg/mL | 0.13 µg/mL (≈ 0.133 µM) | 0.13 µg/mL (≈ 0.133 µM) | 0.25 µg/mL (≈ 0.255 µM) | 32 µg/mL (≈ 32.7 µM) | 1 µg/mL (≈ 1.02 µM) | 4 µg/mL (≈ 4.08 µM) | 8 µg/mL (≈ 8.17 µM) | 0.13 µg/mL (≈ 0.133 µM) | 0.5 µg/mL (≈ 0.511 µM) | 0.25 µg/mL (≈ 0.255 µM) | > 128 µg/mL | 0.5 µg/mL (≈ 0.511 µM) | 0.13 µg/mL (≈ 0.133 µM) | 128 µg/mL (≈ 131 µM) | > 128 µg/mL | 0.5 µg/mL (≈ 0.511 µM) | CCOC(=O)[C@H]1[C@H](C)O[C@@H](O[C@H]2[C@H](N(C)C)[C@@H](O)[C@H](O[C@H]3[C@@H](CC=O)C[C@@H](C)[C@@H](O)CN(CCCCc4ccccc4)CC[C@@H](C)OC(=O)C[C@@H](OC(=O)CC)[C@@H]3OC)O[C@@H]2C)C[C@@]1(C)OC(C)=O | MIC (Streptococcus pneumoniae [1]; [24]): 8 µg/mL (≈ 8.17 µM); MIC (Streptococcus pneumoniae [18]; [24]): 0.06 µg/mL (≈ 0.0613 µM); MIC (Streptococcus pneumoniae [22]; [24]): 8 µg/mL (≈ 8.17 µM)
2 µg/mL (≈ 1.99 µM) | 2 µg/mL (≈ 1.99 µM) | 2 µg/mL (≈ 1.99 µM) | > 128 µg/mL | 4 µg/mL (≈ 3.97 µM) | 8 µg/mL (≈ 7.94 µM) | > 128 µg/mL | > 128 µg/mL | > 128 µg/mL | > 128 µg/mL | > 128 µg/mL | 4 µg/mL (≈ 3.97 µM) | > 128 µg/mL | 4 µg/mL (≈ 3.97 µM) | > 128 µg/mL | 4 µg/mL (≈ 3.97 µM) | 2 µg/mL (≈ 1.99 µM) | > 128 µg/mL | > 128 µg/mL | 8 µg/mL (≈ 7.94 µM) | CCOC(=O)[C@H]1[C@H](C)O[C@@H](O[C@H]2[C@H](N(C)C)[C@@H](O)[C@H](O[C@H]3[C@@H](CC=O)C[C@@H](C)[C@@H](OC(C)=O)CN(CCCCc4ccccc4)C[C@@H](C)OC(=O)C[C@@H](OC(=O)CC)[C@@H]3OC)O[C@@H]2C)C[C@@]1(C)OC(C)=O | MIC (Streptococcus pneumoniae [1]; [24]): > 128 µg/mL; MIC (Streptococcus pneumoniae [18]; [24]): 1 µg/mL (≈ 0.993 µM); MIC (Streptococcus pneumoniae [22]; [24]): > 128 µg/mL
1 µg/mL (≈ 0.994 µM) | 1 µg/mL (≈ 0.994 µM) | 0.5 µg/mL (≈ 0.497 µM) | > 128 µg/mL | 1 µg/mL (≈ 0.994 µM) | 1 µg/mL (≈ 0.994 µM) | 1 µg/mL (≈ 0.994 µM) | > 128 µg/mL | 4 µg/mL (≈ 3.98 µM) | 16 µg/mL (≈ 15.9 µM) | 16 µg/mL (≈ 15.9 µM) | 1 µg/mL (≈ 0.994 µM) | 4 µg/mL (≈ 3.98 µM) | 2 µg/mL (≈ 1.99 µM) | > 128 µg/mL | 1 µg/mL (≈ 0.994 µM) | 1 µg/mL (≈ 0.994 µM) | > 128 µg/mL | > 128 µg/mL | 2 µg/mL (≈ 1.99 µM) | CCOC(=O)[C@H]1[C@H](C)O[C@@H](O[C@H]2[C@H](N(C)C)[C@@H](O)[C@H](O[C@H]3[C@@H](CC=O)C[C@@H](C)[C@@H](OC(C)=O)CN(CCCCc4ccccc4)C[C@@H](C)NC(=O)C[C@@H](OC(=O)CC)[C@@H]3OC)O[C@@H]2C)C[C@@]1(C)OC(C)=O | MIC (Streptococcus pneumoniae [1]; [24]): 32 µg/mL (≈ 31.8 µM); MIC (Streptococcus pneumoniae [18]; [24]): 0.5 µg/mL (≈ 0.497 µM); MIC (Streptococcus pneumoniae [22]; [24]): 32 µg/mL (≈ 31.8 µM)
